Source: ChEMBL document CHEMBL2169822, “Discovery and optimization of 1,3,4-trisubstituted-pyrazolone derivatives as novel, potent, and nonsteroidal farnesoid X receptor (FXR) selective antagonists” (J Med Chem, 2012)
The source made the active and inactive calls. The calls are words filed in the database; no cut-off is given here.

Columns and labels:
HEK-293T = experiment: Agonist activity at FXRalpha/RXRalpha expressed in HEK293T cells co-expressing GAL4 DBD after 18 hrs by luciferase based transactivation assay; type: functional, cell-based; conditions: Homo sapiens
Summary of the method: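 FXR transactivation in HEK293T cells transiently transfected with pcDNA3.1-FXRα, pcDNA3.1-RXRα, pGL3-FXRE-Luc and pRL-SV40 Renilla vector. Medium was replaced 6 h after transfection with medium holding compound at varied concentrations, with or without 20 μM CDCA, for 18 h. Read-out was dual-luciferase. Three independent experiments.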

[1] = biological target: T1, Oxysterols receptor LXR-alpha (Homo sapiens) (UniProt Q13133); experiment: Agonist activity at recombinant LXRalphaLBD expressed in HEK293T cells co-expressing GAL4 DBD at 20 uM by transactivation assay; type: functional, cell-based; conditions: HEK-293T
T1 sequence (whole entry): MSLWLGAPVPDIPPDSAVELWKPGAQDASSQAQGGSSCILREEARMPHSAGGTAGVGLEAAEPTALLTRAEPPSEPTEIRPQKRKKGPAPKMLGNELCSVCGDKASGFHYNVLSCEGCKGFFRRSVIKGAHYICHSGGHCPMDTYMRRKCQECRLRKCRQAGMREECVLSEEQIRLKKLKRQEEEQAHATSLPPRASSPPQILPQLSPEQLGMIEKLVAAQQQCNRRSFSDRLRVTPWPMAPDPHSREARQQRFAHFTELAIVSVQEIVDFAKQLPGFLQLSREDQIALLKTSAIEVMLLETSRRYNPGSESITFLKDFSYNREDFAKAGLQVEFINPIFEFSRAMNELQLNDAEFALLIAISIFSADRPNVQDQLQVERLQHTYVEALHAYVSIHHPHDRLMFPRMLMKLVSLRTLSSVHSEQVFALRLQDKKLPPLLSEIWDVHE
Summary of the method: (§1)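 One-hybrid assay in HEK293T cells cotransfected with a Gal4 DBD–NR-LBD fusion (RXRα, LXRα, GR, PR, PPARδ or PPARγ) plus UAS-TK-Luc reporter. Compound was 20 μM, given alone or with agonist: 9cRA 0.1 μM (RXRα), TO901317 0.5 μM (LXRα), dexamethasone 50 nM (GR), progesterone 100 nM (PR), GW1516 10 μM (PPARδ), rosiglitazone 10 μM (PPARγ). Luciferase read-out; three independent experiments.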

[2] = biological target: T2, Bile acid receptor (Homo sapiens) (UniProt Q96RI1); experiment: Antagonist activity at human FXR in human HepG2 cells assessed as inhibition of CDCA induced BSEP gene expression at 5 to 40 uM after 24 hrs by RT-PCR analysis; type: functional, cell-based
T2 sequence (whole entry): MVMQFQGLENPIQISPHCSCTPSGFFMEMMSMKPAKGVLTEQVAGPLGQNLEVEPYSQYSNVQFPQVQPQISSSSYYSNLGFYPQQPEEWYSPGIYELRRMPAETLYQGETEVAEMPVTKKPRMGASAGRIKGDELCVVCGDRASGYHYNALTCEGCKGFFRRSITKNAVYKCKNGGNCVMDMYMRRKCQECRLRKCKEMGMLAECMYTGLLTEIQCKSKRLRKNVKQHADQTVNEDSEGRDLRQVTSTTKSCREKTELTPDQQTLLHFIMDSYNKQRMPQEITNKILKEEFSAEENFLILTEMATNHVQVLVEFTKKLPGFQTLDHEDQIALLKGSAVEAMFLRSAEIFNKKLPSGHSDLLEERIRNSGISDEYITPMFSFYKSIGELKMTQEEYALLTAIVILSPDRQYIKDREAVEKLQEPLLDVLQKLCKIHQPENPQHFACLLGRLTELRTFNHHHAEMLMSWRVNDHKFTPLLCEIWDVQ
Summary of the method: (§2)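 HepG2 cells in 6-well plates were treated with varied concentrations of compound, with or without 100 μM CDCA, for 24 h. Total RNA was taken with TRIzol and cDNA made by reverse transcription. Cyp7A1, SHP, BSEP and SREBP1c mRNA were measured by quantitative RT-PCR and normalized to β-actin. Three independent experiments.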

[3] = Binding affinity to FXRalphaLBD assessed as fluorescence quenching after 1 hr
Summary of the method: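 Untagged FXRαLBD (His-tag removed with thrombin; Ni-NTA and ion exchange purified), 1 μM, was incubated with varied compound concentrations for 1 h at 4 °C. Tryptophan fluorescence was read at 25 °C: excitation 280 nm, emission 300–400 nm, 5 nm slits. KD was fitted from quenching.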

[4] = biological target: T2, Bile acid receptor (Homo sapiens); experiment: Antagonist activity at human FXR in human HepG2 cells assessed as inhibition of CDCA induced SREBP1c gene expression at 5 to 40 uM after 24 hrs by RT-PCR analysis; type: functional, cell-based; summary of the method: as §2
Homo sapiens = species: Homo sapiens; experiment: Ratio of Z-guggulsterone IC50 to compound IC50 for GST-tagged human recombinant FXRalphaLBD
[5] = biological target: T3, Retinoic acid receptor RXR-alpha (Homo sapiens) (UniProt P19793); experiment: Antagonist activity at recombinant RXRalpha LBD expressed in HEK293T cells co-expressing GAL4 DBD assessed as inhibition of 9cRA-induced transactivation at 20 uM by luciferase reporter gene assay; type: functional, cell-based; conditions: HEK-293T; summary of the method: as §1
T3 sequence (whole entry): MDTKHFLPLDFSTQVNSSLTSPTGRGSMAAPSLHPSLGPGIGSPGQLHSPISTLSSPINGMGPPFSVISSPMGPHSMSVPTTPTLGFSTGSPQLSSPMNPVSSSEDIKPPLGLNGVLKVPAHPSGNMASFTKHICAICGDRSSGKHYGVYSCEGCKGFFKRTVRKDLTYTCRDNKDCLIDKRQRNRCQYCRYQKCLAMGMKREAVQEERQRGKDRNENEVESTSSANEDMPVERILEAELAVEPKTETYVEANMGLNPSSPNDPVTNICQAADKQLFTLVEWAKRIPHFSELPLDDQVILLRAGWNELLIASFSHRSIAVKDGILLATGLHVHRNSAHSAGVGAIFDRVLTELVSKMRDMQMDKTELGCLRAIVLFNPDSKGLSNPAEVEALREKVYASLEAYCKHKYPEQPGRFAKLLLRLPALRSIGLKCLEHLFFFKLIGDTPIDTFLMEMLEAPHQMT

COc1cc(/C=C2\C(=O)N(c3cccc([N+](=O)[O-])c3)N=C2c2ccccc2)ccc1O
Activity (HEK-293T): inactive | Activity [1]: inactive | inhibition [2]: Active | Activity [3]: Dose-dependent effect | Kd [3]: 23.1 µM | inhibition [4]: Active | Ratio IC50 (Homo sapiens): 10 | inhibition [5]: inactive
